In one series the target is T1, Renin (Homo sapiens, UniProt P00797).
T1 sequence (P00797 whole entry): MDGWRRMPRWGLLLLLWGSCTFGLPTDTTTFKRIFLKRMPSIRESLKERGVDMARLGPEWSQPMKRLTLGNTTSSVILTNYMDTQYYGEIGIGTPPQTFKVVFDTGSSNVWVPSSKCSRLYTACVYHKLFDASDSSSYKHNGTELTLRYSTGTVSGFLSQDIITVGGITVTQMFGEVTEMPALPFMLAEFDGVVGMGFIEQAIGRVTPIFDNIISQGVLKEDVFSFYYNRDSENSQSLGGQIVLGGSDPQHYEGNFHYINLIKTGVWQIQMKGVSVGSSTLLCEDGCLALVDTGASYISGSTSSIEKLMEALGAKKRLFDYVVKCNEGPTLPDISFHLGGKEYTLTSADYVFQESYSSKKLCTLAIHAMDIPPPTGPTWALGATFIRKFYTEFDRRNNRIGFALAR
Briefly: Inhibitory concentration against human plasma renin at pH 7.4. In kind it is cell-free.

Series [1] is described as follows: Bioavailability in the systemic circulation after 10 minutes was determined after intraduodenal dose of 10 mg/kg in rat by HPLC method. In kind it is ADME, organism-based. Particulars: plasma (systemic circulation), read-out: Plasma level. In outline: (§1)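 Screening model in anesthetized rats given 10 mg/kg intraduodenally. Formulation was ethanol stock with 110 mol % HCl, diluted with aqueous hydroxypropyl methylcellulose to 25% ethanol. Systemic and portal blood drawn at 10 and 30 min in the same animals. Drug level (ng/mL) measured by HPLC or renin inhibition assay. Mean ± SEM, n = 3 unless noted.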

The nature of series [2]: Bioavailability in the systemic circulation after 30 minutes was determined after intraduodenal dose of 10 mg/kg in rat by HPLC method. It counts as ADME, organism-based. The conditions noted are these: plasma (systemic circulation), read-out: Plasma level. In outline:
as §1

The nature of series [3]: Integrated area under the plasma drug level-time curve was determined in systemic circulation after intraduodenal dose of 10 mg/kg in rat. It counts as ADME, organism-based. Details: dose 10 mg/kg, route intraduodenal. Put shortly: (§2)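 Intraduodenal 10 mg/kg to anesthetized rats or ferrets. Compound dissolved in ethanol with 110 mol % HCl, then diluted in aqueous hydroxypropyl methylcellulose to 25% ethanol (10 mg/mL). Plasma sampled id rat 15, 30, 60, 120 min; id ferret 5, 15, 30, 60, 120, 180 min. Drug measured by renin inhibition assay or HPLC. AUC in ng h/mL. Bioavailability is relative to iv 1.0 mg/kg (rat) or 0.3 mg/kg (ferret).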

Series [4] can be described thus: Integrated area under the plasma drug level-time curve was determined in systemic circulation after intraduodenal dose of 10 mg/kg in ferret. It counts as ADME, organism-based, Mustela putorius furo. Details: dose 10 mg/kg, route intraduodenal. Put shortly:
as §2

Series [5] in a line: Bioavailability in the portal circulation after 30 minutes was determined after intraduodenal dose of 10 mg/kg in rat by HPLC method. It counts as ADME, organism-based. The conditions noted are these: plasma (portal circulation), read-out: Plasma level. Put shortly:
as §1

The nature of series [6]: Bioavailability in ferret (dose 10 mg/kg i.d.). It counts as ADME, organism-based, Mustela putorius furo. The conditions noted are these: in vivo. In outline: as §2
A short description of series [7]: Bioavailability in the portal circulation after 10 minutes was determined after intraduodenal dose of 10 mg/kg in rat by HPLC method. It counts as ADME, organism-based. The conditions noted are these: plasma (portal circulation), read-out: Plasma level. Put shortly:
as §1

Series [8] can be described thus: Peak concentration was determined in systemic circulation after intraduodenal dose of 10 mg/kg in rat. Details: dose 10 mg/kg, route intraduodenal. The conditions noted are these: in vivo, read-out: Activity. In kind it is ADME, organism-based. Put shortly: as §2
Series [9] can be described thus: Peak concentration was determined in systemic circulation after intraduodenal dose of 10 mg/kg in ferret. In kind it is ADME, organism-based, Mustela putorius furo. Details: dose 10 mg/kg, route intraduodenal. Particulars: in vivo, read-out: Activity. In outline: as §2
Series [10] can be described thus: Partition coefficient in the octanol/water phase at pH 7.4. In kind it is physicochemical. In outline: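 log P measured by octanol/water partition at pH 7.4.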
Series [11] can be described thus: Bioavailability in rat (dose 10 mg/kg i.d.). It counts as ADME, organism-based. The conditions noted are these: in vivo. Put shortly: as §2
A short description of series [12]: Solubility at pH 7.4. It counts as physicochemical. The conditions noted are these: buffer.
Series [13] is described as follows: Bioavailability in the systemic circulation after 10 minutes was determined after intraduodenal dose of 10 mg/kg in rat by renin inhibition assay. It counts as ADME, organism-based. Particulars: plasma (systemic circulation), read-out: Plasma level. In outline: as §1
A short description of series [14]: Bioavailability in the portal circulation after 10 minutes was determined after intraduodenal dose of 10 mg/kg in rat by renin inhibition assay. In kind it is ADME, organism-based. Particulars: plasma (portal circulation), read-out: Plasma level. Put shortly: as §1
A short description of series [15]: Bioavailability in the systemic circulation after 30 minutes was determined after intraduodenal dose of 10 mg/kg in rat by renin inhibition assay. Particulars: plasma (systemic circulation), read-out: Plasma level. It counts as ADME, organism-based. Put shortly: as §1
The nature of series [16]: Bioavailability in the portal circulation after 30 minutes was determined after intraduodenal dose of 10 mg/kg in rat by renin inhibition assay. In kind it is ADME, organism-based. Particulars: plasma (portal circulation), read-out: Plasma level. In outline: as §1
The nature of series [17]: Integrated area under the plasma drug level-time curve was determined in portal circulation after intraduodenal dose of 10 mg/kg in monkey. Details: dose 10 mg/kg, route intraduodenal. Particulars: simiiformes. It counts as ADME, organism-based. Put shortly:
(§3)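 Anesthetized, salt-depleted cynomolgus monkeys dosed intraduodenally at 10 mg/kg in HCl salt/ethanol–hydroxypropyl methylcellulose vehicle (25% ethanol). Systemic and portal plasma drug levels measured by renin inhibition assay. AUC in ng h/mL. Bioavailability compared against an iv dose of 0.3 mg/kg or 1.0 mg/kg, the latter taken from earlier work. Mean ± SEM.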

A short description of series [18]: Bioavailability in the systemic circulation after 10 minutes was determined after intraduodenal dose of 15 mg/kg in rat by renin inhibition assay. In kind it is ADME, organism-based. Particulars: plasma (systemic circulation), read-out: Plasma level.
Series [19] in a line: Integrated area under the plasma drug level-time curve was determined in systemic circulation after intraduodenal dose of 10 mg/kg in monkey. It counts as ADME, organism-based. Particulars: simiiformes. Also on record: dose 10 mg/kg, route intraduodenal. In outline: as §3
The nature of series [20]: Bioavailability was determined after intraduodenal dose of 10 mg/kg in monkey (compared to 1 mg/kg intravenous dose). It counts as ADME, organism-based. The conditions noted are these: simiiformes, in vivo, read-out: Bioavailabiility. Put shortly: as §3
Series [21] can be described thus: Hypotension peak is percentage change from predose baseline pressure observed after intraduodenal dose of 10 mg/kg in monkey. It counts as ADME, organism-based. Details: dose 10 mg/kg, route intraduodenal. The conditions noted are these: simiiformes, in vivo, other. In outline:
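Anesthetized, salt-depleted cynomolgus monkeys given 10 mg/kg intraduodenally. Mean arterial pressure followed for up to 5 h. Peak fall expressed as % change from predose baseline. Difference from baseline significant if P < 0.05. Mean ± SEM.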

The nature of series [22]: Peak concentration was determined in systemic circulation after intraduodenal dose of 10 mg/kg in monkey. In kind it is ADME, organism-based. Details: dose 10 mg/kg, route intraduodenal. Particulars: simiiformes, in vivo, read-out: Activity. In outline: as §3
Series [23] is described as follows: Peak concentration was determined in portal circulation after intraduodenal dose of 10 mg/kg in monkey. It counts as ADME, organism-based. Details: dose 10 mg/kg, route intraduodenal. The conditions noted are these: simiiformes, in vivo, read-out: Activity. Put shortly: as §3

Values after ≈ are worked out from the molar mass of the structure shown.

Consider 9 compounds from ChEMBL document CHEMBL1126595, “Studies directed toward the design of orally active renin inhibitors. 2. Development of the efficacious, bioavailable renin inhibitor (2S)-2-benzyl-3- [[(1-methylpiperazin-4-yl)sulfonyl]propionyl]-3-thiazol-4-yl-L-alanine amide of (2S,3R,4S)-2-amino-1-cyclohexyl-3,4-dihydroxy-6-methylheptane …” (J Med Chem, 1993).

Broadly, the IC50 is the concentration that gives 50% inhibition. With `CC(C)C[C@H](O)[C@H](O)[C@H](CC1CCCCC1)NC(=O)[C@H](Cc1cscn1)NC(=O)[C@@H](CC(=O)N(C)CCc1c[nH]c2ccccc12)Cc1ccccc1`, at Renin, the IC50 turned out to be 33 nM.
As a reminder, the AUC is the area under the concentration-time curve, a measure of exposure. What is called logD is lipophilicity at a set pH, counting ionised and neutral species. The solubility is the concentration that dissolves in the medium under given conditions. As for `CC(C)C[C@H](O)[C@H](O)[C@H](CC1CCCCC1)NC(=O)[C@H](Cn1cccn1)NC(=O)[C@@H](CC(=O)N(C)CCc1ccccn1)Cc1ccccc1`, the concentration at 10 min in series [1] worked out at 220 ng/mL; in series [7], 2200 ng/mL. Further, the concentration at 0.5 h was found to be 300 ng/mL in [2] and 4500 ng/mL in series [5]. Moreover, the AUC in [3] stood at 760 ng·h/mL; in series [4], 870 ng·h/mL. The bioavailability worked out at 35% in series [6] and 20% in series [11]. In addition, the Cmax is 460 ng/mL in [8] and 400 ng/mL in series [9]. In [10], the logD was > 4.2. Also, the IC50 at Renin amounted to 1.6 nM. In addition, in [12], the concentration in solution (solubility) came to 14 µg/mL (≈ 20.3 µM).
With `CC(C)C[C@H](O)[C@H](O)[C@H](CC1CCCCC1)NC(=O)[C@H](Cc1cscn1)NC(=O)[C@H](Cc1ccccc1)CS(=O)(=O)N(C)CCc1ccccn1`, the logD in [10] was > 4.5. This compound gave an IC50 on Renin of 1.8 nM.
For the compound `CC(C)C[C@H](O)[C@H](O)[C@H](CC1CCCCC1)NC(=O)[C@H](Cc1cscn1)NC(=O)[C@@H](CC(=O)N(C)CCn1cccn1)Cc1ccccc1`, the results for the concentration at 10 min in series [1] and in series [7] were 140 ng/mL and 1900 ng/mL, respectively. For the same compound, the figures for the concentration at 0.5 h in [2] and in series [5] were 230 ng/mL and 2300 ng/mL, respectively. Moreover, the pH-dependent lipophilicity (logD) in series [10] is > 4.2. This compound yielded an IC50 on Renin of 0.72 nM. In addition, the concentration in solution in series [12] (solubility) came to 44 µg/mL (≈ 63.3 µM).
Take `COCCN(C)C(=O)C[C@@H](Cc1ccccc1)C(=O)N[C@@H](Cc1cscn1)C(=O)N[C@@H](CC1CCCCC1)[C@@H](O)[C@@H](O)CC(C)C`: the concentration at 10 min in [1] turned out to be 33 ng/mL; in series [7], 930 ng/mL. The concentration at 0.5 h in series [2] came out at 33 ng/mL; in series [5], 600 ng/mL. This compound came in with an IC50 at Renin of 4.1 nM.
Consider `CC(C)C[C@H](O)[C@H](O)[C@H](CC1CCCCC1)NC(=O)[C@H](Cc1cscn1)NC(=O)[C@@H](CC(=O)N(C)CCN1CCN(C)CC1)Cc1ccccc1`, for which the concentration at 10 min in series [13] came out at 80 ng/mL; in [14], 580 ng/mL. In [10], this compound showed a logD of 3.58. On Renin, this compound displayed an IC50 of 8.5 nM. The concentration at 0.5 h in series [15] was 74 ng/mL; in series [16], 590 ng/mL.
At Renin, `CC(C)C[C@H](O)[C@H](O)[C@H](CC1CCCCC1)NC(=O)[C@H](Cn1ccnc1)NC(=O)[C@@H](CC(=O)N(C)CCc1ccccn1)Cc1ccccc1` had a 50% inhibitory concentration (IC50) of 14 nM.
For `CC(C)C[C@H](O)[C@H](O)[C@H](CC1CCCCC1)NC(=O)[C@H](Cc1cscn1)NC(=O)[C@@H](CC(=O)N(C)CCc1ccncc1)Cc1ccccc1`, in series [2], the concentration at 0.5 h was 190 ng/mL. Also, in series [10], the pH-dependent lipophilicity (logD) is > 4.2. Further, it took 3 nM to reach half-maximal inhibition against Renin (IC50). The compound further returned a solubility in [12] of 12 µg/mL (≈ 17 µM).
Consider `CC(C)C[C@H](O)[C@H](O)[C@H](CC1CCCCC1)NC(=O)[C@H](Cc1cscn1)NC(=O)[C@H](Cc1ccccc1)CS(=O)(=O)N1CCN(C)CC1` [ZANKIREN], for which the AUC in series [3] was determined as 620 ng·h/mL; in [17], 3800 ng·h/mL; in series [19] it was 340 ng·h/mL; in series [4], 1500 ng·h/mL. Moreover, the concentration at 10 min in [18] was found to be 280 ng/mL. Further, the figures for the bioavailability in series [20], in series [6] and in series [11] were 5.1%, 82% and 23%, respectively. This compound also displayed a Change in series [21] of 37%. Moreover, the Cmax in series [22] is 130 ng/mL; in series [23], 2400 ng/mL; in [8] it was 470 ng/mL; in series [9], 940 ng/mL. Also, the logD in series [10] was determined as 4.57. In series [15], the concentration at 0.5 h amounted to 440 ng/mL.
